Data reported in paper PMC7610841 (Nature, 2020).

B1: Dally[E149R, N150T, M151Q, T152F]: Dally mutant removing predicted glycosylation site and restoring hydrophobic F (protein)
chain: KHLDLDGIHHHQHHLHSATTHHRRRLQRDSRAKDAVGGSTHQCDAVKSYFESIDIKSSGTYSEKGAICGGNCCNNATELELRDKAAGMFEQLLHHHTSSLRGVLETNAKQFQSHVLELAQISRTQFHSLFSKVYTRMVPSSRMMIHQLYTEIMNHLIYTSNYTNSNGQLGRRGIGSVQSNLEEAVRHFFVQLFPVAYHQMVHLSKNNLGDLHEDYVNCLQHNFDEMHPFGDIPQQVQSNLGKSVHMSNVFMNALLQAAEVLSEADALYGEQLTDTCKLHLLKMHYCPNCNGHHSSSRSETKLCYGYCKNVMRGCSAEYAGLLDSPWSGVVDSLNNLVTTHILSDTGIINVIKHLQTYFSEAIMAAMHNGPELEKKVKKTCGTPSLTPYSSGEPDARPPPHKNNVKWATDPDPGMVLFLSTIDKSKEFYTTIVDNFCDEQQHSRDDHSCWSGDRFGDYTQLLINPGTDSQRYNPEVPFNAKAQTGKLNELVDKLFKIRKSIGAAAPSNSIQATHDIQNDMGEGSGGGEGQIGDDEEEYGGAHGSGDGSGDGPHTPIEESEGTTTNEVESRDSGKTSG
modifications: left off: HA, end not stated, kept
B2: GPC6: human glypican of Dlp family; secreted ΔGPI form (amino acids 1-529) in solubilisation assays (protein)
chain: DVKARSCGEVRQAYGAKGFSLADIPYQEIAGEHLRICPQEYTCCTTEMEDKLSQQSKLEFENLVEETSHFVRTTFVSRHKKFDEFFRELLENAEKSLNDMFVRTYGMLYMQNSEVFQDLFTELKRYYTGGNVNLEEMLNDFWARLLERMFQLINPQYHFSEDYLECVSKYTDQLKPFGDVPRKLKIQVTRAFIAARTFVQGLTVGREVANRVSKVSPTPGCIRALMKMLYCPYCRGLPTVRPCNNYCLNVMKGCLANQADLDTEWNLFIDAMLLVAERLEGPFNIESVMDPIDVKISEAIMNMQENSMQVSAKVFQGCGQPKPAPALRSARSAPENFNTRFRPYNPEERPTTAAGTSLDRLVTDIKEKLKLSKKVWSALPYTICKDESVTAGTSNEEECWNGHSKARYLPEIMNDGLTNQINNPEVDVDITRPDTFIRQQIMALRVMTNKLKNAYNGNDVNFQDTSDESSGSGSGSGCMDDVCPTEFEFVTTEAPAVDPDRREVDS
modifications: left off: V5, internal (immediately after the signal peptide), state not stated
B3: Dlp[F172T, F195Y]: Dlp mutant replacing hydrophobic residues with polar ones (protein)
chain: MLHQQQQQQHLHCRRKATATTTARLVIFSSPLLLLLLTTHLPPTLQADNGPAPQVAALAAPNPAGGVAGSSIIDQFSPNCSAVTHIFQARGIDAIEIPQKPSNERVLRYCESPSVGTCCTYNMETRMAMQSRQQLEGHTKDQISRMSGILGSKATKFKDIFTALLKESRTQTNSMFIRTYGVIYERNSYVFSDLYKELETYFANGRVDLLEVMDKFFNTLYQKMFTVLNTQYTFDENYMRCVSEHMKELKPFGDVPDKLSVQIKRSFVATRTYGQALTTASEVAKKVLNVRLNADCTGALTKMQHCGACKGYTEKPCTNYCVNVIKGCLHYQHEFDSEWENFAMAMDKVAERLLGSFNIVMVVEPLNIKISEAIMNFQDSGQDITNRVFQGCGRPKLKKMKRSISPKLQGVQILNARSPVEADTLDIDETLDEAIVLRERRAAEPGSQETSAQQSQEQGVGKSGNGGGGGGGNNRRQQQRRKQQQQRRKQQNNRDDNDDDDNESGGGREPILDRIVRDIRQRVKDYKKFWSNLPHSVCSNEDIASSSDVDGMCWNGHTIDRYMHSITTEHGSNPEFTGNPASTKQTAQMASQLSHLKNAIVHLRNAYNGQDVEWSEQEELPYAGSGAGSGSGSEDDEDDDEGSGLGPFEPSHKPDVERPSVDADNDDDEDAGGRGHMPTHTSRPTSGVDDKNPLIHTTHFDQDHNDLDEDHRQLDEDEDTDAGHDGANDNRSSDAPEKMTLRRALVVYLLPLYMAWFGGVCADLL
modifications: left off: HA, end not stated, kept
B4: Dlp[R169E, T170N, Q171M, F172T]: Dlp mutant introducing the putative glycosylation site of Dally (protein)
chain: MLHQQQQQQHLHCRRKATATTTARLVIFSSPLLLLLLTTHLPPTLQADNGPAPQVAALAAPNPAGGVAGSSIIDQFSPNCSAVTHIFQARGIDAIEIPQKPSNERVLRYCESPSVGTCCTYNMETRMAMQSRQQLEGHTKDQISRMSGILGSKATKFKDIFTALLKESENMTNSMFIRTYGVIYERNSYVFSDLFKELETYFANGRVDLLEVMDKFFNTLYQKMFTVLNTQYTFDENYMRCVSEHMKELKPFGDVPDKLSVQIKRSFVATRTYGQALTTASEVAKKVLNVRLNADCTGALTKMQHCGACKGYTEKPCTNYCVNVIKGCLHYQHEFDSEWENFAMAMDKVAERLLGSFNIVMVVEPLNIKISEAIMNFQDSGQDITNRVFQGCGRPKLKKMKRSISPKLQGVQILNARSPVEADTLDIDETLDEAIVLRERRAAEPGSQETSAQQSQEQGVGKSGNGGGGGGGNNRRQQQRRKQQQQRRKQQNNRDDNDDDDNESGGGREPILDRIVRDIRQRVKDYKKFWSNLPHSVCSNEDIASSSDVDGMCWNGHTIDRYMHSITTEHGSNPEFTGNPASTKQTAQMASQLSHLKNAIVHLRNAYNGQDVEWSEQEELPYAGSGAGSGSGSEDDEDDDEGSGLGPFEPSHKPDVERPSVDADNDDDEDAGGRGHMPTHTSRPTSGVDDKNPLIHTTHFDQDHNDLDEDHRQLDEDEDTDAGHDGANDNRSSDAPEKMTLRRALVVYLLPLYMAWFGGVCADLL
modifications: left off: HA, end not stated, kept
B5: GPC4: human glypican of Dlp family; secreted ΔGPI form (amino acids 1-487) in solubilisation assays (protein)
chain: ALLAAELKSKSCSEVRRLYVSKGFNKNDAPLHEINGDHLKICPQGSTCCSQEMEEKYSLQSKDDFKSVVSEQCNHLQAVFASRYKKFDEFFKELLENAEKSLNDMFVKTYGHLYMQNSELFKDLFVELKRYYVVGNVNLEEMLNDFWARLLERMFRLVNSQYHFTDEYLECVSKYTEQLKPFGDVPRKLKLQVTRAFVAARTFAQGLAVAGDVVSKVSVVNPTAQCTHALLKMIYCSHCRGLVTVKPCYNYCSNIMRGCLANQGDLDFEWNNFIDAMLMVAERLEGPFNIESVMDPIDVKISDAIMNMQDNSVQVSQKVFQGCGPPKPLPAGRISRSISESAFSARFRPHHPEERPTTAAGTSLDRLVTDVKEKLKQAKKFWSSLPSNVCNDERMAAGNGNEDDCWNGKGKSRYLFAVTGNGLANQGNNPEVQVDTSKPDILILRQIMALRVMTSKMKNAYNGNDVDFFDISDESSGEGSGSGCEYQQCPSEFDYNATDHAGKSANEKADS
modifications: left off: V5, internal (immediately after the signal peptide), state not stated
B6: Dlp[N367C, M175C]^ΔGPI: Dlp mutant with engineered disulphide bridge locking closed, apo conformation (protein)
chain: PQVAALAAPNPAGGVAGSSIIDQFSPNCSAVTHIFQARGIDAIEIPQKPSNERVLRYCESPSVGTCCTYNMETRMAMQSRQQLEGHTKDQISRMSGILGSKATKFKDIFTALLKESRTQFNSCFIRTYGVIYERNSYVFSDLFKELETYFANGRVDLLEVMDKFFNTLYQKMFTVLNTQYTFDENYMRCVSEHMKELKPFGDVPDKLSVQIKRSFVATRTYGQALTTASEVAKKVLNVRLNADCTGALTKMQHCGACKGYTEKPCTNYCVNVIKGCLHYQHEFDSEWENFAMAMDKVAERLLGSFNIVMVVEPLCIKISEAIMNFQDSGQDITNRVFQGCGRPKLKKMKRSISPKLQGVQILNARSPVEADTLDIDETLDEAIVLRERRAAEPGSQETSAQQSQEQGVGKSGNGGGGGGGNNRRQQQRRKQQQQRRKQQNNRDDNDDDDNESGGGREPILDRIVRDIRQRVKDYKKFWSNLPHSVCSNEDIASSSDVDGMCWNGHTIDRYMHSITTEHGSNPEFTGNPASTKQTAQMASQLSHLKNAIVHLRNAYNGQDVEWSEQEELPYAGSGAGSGSGSEDDEDDDEGSGLGPFEPSHKPDVERPSVDADNDDDEDAGGRGHMPTHTSRPTSGVDDKNPLIHTTHFDQDHNDLDEDHRQLDEDEDTDAG
modifications: left off: V5, C-terminal, kept
B7: Dlp[S168M]^ΔGPI: Dlp mutant with bulky residue at cavity entrance; HA form used in discs (protein)
chain: PQVAALAAPNPAGGVAGSSIIDQFSPNCSAVTHIFQARGIDAIEIPQKPSNERVLRYCESPSVGTCCTYNMETRMAMQSRQQLEGHTKDQISRMSGILGSKATKFKDIFTALLKEMRTQFNSMFIRTYGVIYERNSYVFSDLFKELETYFANGRVDLLEVMDKFFNTLYQKMFTVLNTQYTFDENYMRCVSEHMKELKPFGDVPDKLSVQIKRSFVATRTYGQALTTASEVAKKVLNVRLNADCTGALTKMQHCGACKGYTEKPCTNYCVNVIKGCLHYQHEFDSEWENFAMAMDKVAERLLGSFNIVMVVEPLNIKISEAIMNFQDSGQDITNRVFQGCGRPKLKKMKRSISPKLQGVQILNARSPVEADTLDIDETLDEAIVLRERRAAEPGSQETSAQQSQEQGVGKSGNGGGGGGGNNRRQQQRRKQQQQRRKQQNNRDDNDDDDNESGGGREPILDRIVRDIRQRVKDYKKFWSNLPHSVCSNEDIASSSDVDGMCWNGHTIDRYMHSITTEHGSNPEFTGNPASTKQTAQMASQLSHLKNAIVHLRNAYNGQDVEWSEQEELPYAGSGAGSGSGSEDDEDDDEGSGLGPFEPSHKPDVERPSVDADNDDDEDAGGRGHMPTHTSRPTSGVDDKNPLIHTTHFDQDHNDLDEDHRQLDEDEDTDAG
modifications: left off: V5, C-terminal, kept

Columns and labels:
extracellular Wingless = test: In vivo trapping of endogenous extracellular Wingless in wing discs; parameters: species or system Drosophila; conditions: overexpressed with ptc-gal4 in wing discs; extracellular Wingless staining
Method in brief: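 HA-tagged wild-type or point-mutant Dlp/Dally transgenes (attP2 landing site) driven by ptc-gal4, crossed at 25°C. Wing discs immunostained for extracellular Wingless using an extracellular staining protocol, DAPI-mounted and imaged on a confocal microscope. Three independent repeats.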

GFP-Wingless = test: In vivo trapping of GFP-Wingless at the surface of wing imaginal disc cells; parameters: species or system Drosophila; conditions: overexpressed with ptc-Gal4 in wing imaginal discs
Method in brief: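 GFP-Wingless knock-in wing discs with V5-tagged human GPC4, GPC6, GPC3 or GPC5 driven by ptc-Gal4, crossed at 25°C. Surface capture of GFP-Wingless imaged by confocal microscopy after immunostaining with Alexa-conjugated secondaries and DAPI mounting. Three independent repeats.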

senseless = test: Effect of overexpression on high target gene senseless in wing discs; format: in vivo, Drosophila; conditions: driven with ptc-Gal4 in wing discs
Method in brief: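 Wing discs from crosses at 25°C, with V5-tagged human glypican UAS-attB transgenes driven by ptc-Gal4 (senseless) or en-Gal4 (Distal-less). Discs immunostained with Alexa-conjugated secondaries, DAPI-mounted and imaged by confocal microscopy. Distal-less signal quantified in boxed regions and plotted separately for anterior and posterior compartments. Three independent repeats.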

| Molecule | trapping of endogenous Wingless (extracellular Wingless) | also measured |
| --- | --- | --- |
| B1 | did not confer lipid-binding activity | – |
| B2 | – | trapping of GFP-Wingless at the cell surface (GFP-Wingless; listed as hGPC6): trapped Wingless; effect on high target gene senseless (senseless): inhibit the high target gene senseless |
| B3 | reduced trapping, though not completely | – |
| B4 | reduced trapping, though not completely | – |
| B5 | – | trapping of GFP-Wingless at the cell surface (GFP-Wingless; listed as hGPC4): trapped Wingless; effect on high target gene senseless (senseless): inhibit the high target gene senseless |
| B6 | no in vivo trapping activity | – |
| B7 | retained some activity | – |
